In ChEMBL document CHEMBL1144020, “Development of prodrug 4-chloro-3-(5-methyl-3-{[4-(2-pyrrolidin-1-ylethoxy)phenyl]amino}-1,2,4-benzotriazin-7-yl)phenyl benzoate (TG100801): a topically administered therapeutic candidate in clinical trials for the treatment of age-related macular degeneration” (J Med Chem, 2008):
Blank lines part the entries; values can stand above or below the compound they belong to.

Legend:
[1] = target: Vascular endothelial growth factor receptor 2 (Homo sapiens, UniProt P35968); assay: Inhibition of VEGFR2
Vascular endothelial growth factor receptor 2, sequence (P35968 whole entry): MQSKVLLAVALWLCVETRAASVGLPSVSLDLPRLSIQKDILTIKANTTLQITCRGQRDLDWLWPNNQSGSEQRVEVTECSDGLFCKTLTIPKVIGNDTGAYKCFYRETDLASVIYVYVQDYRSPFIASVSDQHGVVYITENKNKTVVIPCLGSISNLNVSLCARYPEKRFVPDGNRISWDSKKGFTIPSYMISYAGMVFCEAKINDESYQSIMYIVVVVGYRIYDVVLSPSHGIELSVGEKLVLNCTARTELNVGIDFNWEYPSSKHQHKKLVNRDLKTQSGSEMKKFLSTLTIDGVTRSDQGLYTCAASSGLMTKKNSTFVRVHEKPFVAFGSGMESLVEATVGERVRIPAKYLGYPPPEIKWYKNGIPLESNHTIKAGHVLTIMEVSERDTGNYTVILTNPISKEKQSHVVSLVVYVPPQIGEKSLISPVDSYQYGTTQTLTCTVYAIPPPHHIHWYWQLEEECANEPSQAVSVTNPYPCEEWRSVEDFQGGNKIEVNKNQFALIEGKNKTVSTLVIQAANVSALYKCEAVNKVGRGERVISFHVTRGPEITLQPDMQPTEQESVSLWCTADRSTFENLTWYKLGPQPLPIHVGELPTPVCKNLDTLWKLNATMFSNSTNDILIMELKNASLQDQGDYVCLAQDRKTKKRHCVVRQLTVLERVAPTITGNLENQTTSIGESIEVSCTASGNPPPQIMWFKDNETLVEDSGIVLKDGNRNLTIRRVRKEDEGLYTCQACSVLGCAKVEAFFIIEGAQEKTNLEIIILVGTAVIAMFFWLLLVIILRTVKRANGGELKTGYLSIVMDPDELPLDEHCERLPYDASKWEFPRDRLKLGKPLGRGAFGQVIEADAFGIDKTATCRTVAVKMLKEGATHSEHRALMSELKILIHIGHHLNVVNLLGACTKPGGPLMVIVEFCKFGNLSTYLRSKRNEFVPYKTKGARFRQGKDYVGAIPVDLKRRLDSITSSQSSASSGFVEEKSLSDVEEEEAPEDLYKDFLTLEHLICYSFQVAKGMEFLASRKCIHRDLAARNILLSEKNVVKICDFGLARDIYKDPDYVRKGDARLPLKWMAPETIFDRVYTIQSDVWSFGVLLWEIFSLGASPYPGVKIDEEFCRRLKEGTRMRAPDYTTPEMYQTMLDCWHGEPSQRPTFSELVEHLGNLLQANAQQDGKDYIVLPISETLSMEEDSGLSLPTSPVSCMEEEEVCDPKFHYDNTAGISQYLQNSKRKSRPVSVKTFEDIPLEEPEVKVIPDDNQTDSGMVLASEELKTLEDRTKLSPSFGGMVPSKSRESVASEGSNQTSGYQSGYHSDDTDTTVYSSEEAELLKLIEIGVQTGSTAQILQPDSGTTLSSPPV

[2] = Stability at 120 degC after 1 hr; type: physicochemical; conditions: for remaining at 1 h: read-out: Stability
How it was run: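 Prodrugs at 0.5% in 0.5% HPMC/5% dextrose, pH 6.7, in closed vials, autoclaved at 120 °C for 1 h. After cooling, percent remaining was assessed by reverse-phase HPLC with diode-array and ELSD detection.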

[3] = Cmax in C57BL/6 mouse choroid/sclera at 137 nM instilled per eye; type: ADME, organism-based; set-up: dose 137 nM, route ophthalmic; conditions: topical or ocular, 137 nM per eye
How it was run: (§1)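 One 10 µL topical drop per eye (70 µg, 137 nmol; 0.7% w/v in 27% w/v PL90G aqueous formulation) to 20 male C57BL/6 mice. Composite sampling, N = 4 per time point at 0.5, 1, 3, 7 and 24 h. Cornea, retina and choroid/sclera eye cup were dissected and plasma taken at euthanasia. LC/MS/MS quantitation; Tmax and Cmax from measured levels; AUC by linear trapezoidal rule on mean data.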

[4] = Antiproliferative activity against VEGF-stimulated human RMVEC cells after 48 hrs; type: functional, cell-based
How it was run: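 Human retinal microvascular endothelial cells (~1.5 × 10³/well) were made quiescent for ~48 h in growth-factor-free medium with 10% FBS. Cells were pretreated ~60 min with compound (5–0.00229 or 2–0.00195 µM) in medium with 10% FBS and 50 µg/mL heparin. VEGF 50 ng/mL was added for 48 h at 37 °C/5% CO₂. XTT read at 492/690 nm; IC50 by nonlinear regression.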

[5] = target: Tyrosine-protein kinase Yes (Homo sapiens, UniProt P07947); assay: Inhibition of YES
Tyrosine-protein kinase Yes, sequence (P07947 whole entry): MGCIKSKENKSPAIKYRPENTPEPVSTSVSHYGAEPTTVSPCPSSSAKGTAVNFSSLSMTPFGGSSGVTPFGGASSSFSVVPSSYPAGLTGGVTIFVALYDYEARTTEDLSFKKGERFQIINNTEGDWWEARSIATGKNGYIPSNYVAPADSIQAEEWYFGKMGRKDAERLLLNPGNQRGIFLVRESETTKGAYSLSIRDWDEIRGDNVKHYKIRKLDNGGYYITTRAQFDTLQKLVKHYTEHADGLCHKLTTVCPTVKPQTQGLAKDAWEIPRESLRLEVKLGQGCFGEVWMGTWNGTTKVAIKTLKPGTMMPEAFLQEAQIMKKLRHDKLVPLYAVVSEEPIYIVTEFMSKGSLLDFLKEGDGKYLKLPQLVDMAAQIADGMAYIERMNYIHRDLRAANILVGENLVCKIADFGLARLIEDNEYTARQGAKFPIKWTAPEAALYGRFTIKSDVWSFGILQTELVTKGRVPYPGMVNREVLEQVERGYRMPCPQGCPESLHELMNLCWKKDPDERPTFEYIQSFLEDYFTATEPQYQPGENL

[6] = Tmax in C57BL/6 mouse plasma at 137 nM instilled per eye; type: ADME, organism-based; conditions: topical or ocular, 137 nM per eye; how it was run: as §1
[7] = Cmax in C57BL/6 mouse plasma at 137 nM instilled per eye; type: ADME, organism-based; set-up: dose 137 nM, route ophthalmic; conditions: topical or ocular, 137 nM per eye; how it was run: as §1
[8] = system: Mus musculus; assay: Reduction of VEGF-induced retinal leak in BALB/c mouse administered topically at 137 nM thrice a day; type: functional; set-up: scale not given: the % may be the effect or the level left
[9] = AUC (0 to 24 hrs) in C57BL/6 mouse cornea at 137 nM instilled per eye; type: ADME, organism-based; set-up: dose 137 nM, time < 24 hr, route ophthalmic; conditions: topical or ocular, 137 nM per eye; how it was run: as §1
[10] = system: Mus musculus; assay: Reduction of VEGF-induced retinal leak in BALB/c mouse administered topically at 137 nM q.d; type: functional; set-up: scale not given: the % may be the effect or the level left
[11] = Tmax in C57BL/6 mouse retina at 137 nM instilled per eye; type: ADME, organism-based; conditions: topical or ocular, 137 nM per eye; how it was run: as §1
[12] = Tmax in C57BL/6 mouse cornea at 137 nM instilled per eye; type: ADME, organism-based; conditions: topical or ocular, 137 nM per eye; how it was run: as §1
[13] = Cmax in C57BL/6 mouse cornea at 137 nM instilled per eye; type: ADME, organism-based; set-up: dose 137 nM, route ophthalmic; conditions: topical or ocular, 137 nM per eye; how it was run: as §1
[14] = AUC (0 to 24 hrs) in C57BL/6 mouse choroid/sclera at 137 nM instilled per eye; type: ADME, organism-based; set-up: time < 24 hr, dose 137 nM, route ophthalmic; conditions: topical or ocular, 137 nM per eye; how it was run: as §1
[15] = Half life in C57BL/6 mouse administered topically at 0.7% w/v thrice a day; type: ADME, organism-based; conditions: in vivo, topical or ocular
[16] = Cmax in C57BL/6 mouse retina at 137 nM instilled per eye; type: ADME, organism-based; set-up: dose 137 nM, route ophthalmic; conditions: topical or ocular, 137 nM per eye; how it was run: as §1
[17] = AUC (0 to 24 hrs) in C57BL/6 mouse retina at 137 nM instilled per eye; type: ADME, organism-based; set-up: time < 24 hr, dose 137 nM, route ophthalmic; conditions: topical or ocular, 137 nM per eye; how it was run: as §1
[18] = target: Proto-oncogene tyrosine-protein kinase Src (Homo sapiens, UniProt P12931); assay: Inhibition of Src
Proto-oncogene tyrosine-protein kinase Src, sequence (P12931 2-536 limits assumed): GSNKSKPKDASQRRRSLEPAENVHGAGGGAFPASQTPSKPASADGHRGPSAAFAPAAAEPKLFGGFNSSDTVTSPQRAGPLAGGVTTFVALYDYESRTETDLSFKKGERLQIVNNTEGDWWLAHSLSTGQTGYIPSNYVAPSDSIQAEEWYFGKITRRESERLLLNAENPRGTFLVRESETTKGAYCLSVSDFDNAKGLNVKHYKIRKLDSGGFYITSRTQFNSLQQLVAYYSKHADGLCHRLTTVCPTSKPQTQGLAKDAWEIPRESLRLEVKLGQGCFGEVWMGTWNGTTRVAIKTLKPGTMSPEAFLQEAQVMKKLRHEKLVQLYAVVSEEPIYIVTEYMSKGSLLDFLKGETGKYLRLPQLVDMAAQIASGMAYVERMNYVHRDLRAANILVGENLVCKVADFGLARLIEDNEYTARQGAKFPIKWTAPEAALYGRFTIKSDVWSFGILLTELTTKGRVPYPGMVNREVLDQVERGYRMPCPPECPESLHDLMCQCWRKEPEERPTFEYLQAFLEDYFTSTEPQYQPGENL

[19] = system: Mus musculus; assay: Inhibition of FAK-Y861 phosphorylation in mouse at 5 mg/kg
[20] = Tmax in C57BL/6 mouse choroid/sclera at 137 nM instilled per eye; type: ADME, organism-based; conditions: topical or ocular, 137 nM per eye; how it was run: as §1
[21] = Stability in Dutch-belted rabbit eye assessed as hydrolysis rate; type: ADME, tissue-based, Oryctolagus cuniculus
How it was run: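 Two Dutch-Belted rabbit eyeballs were homogenized in 1× RIPA buffer. Prodrug (from 1 mg/mL DMSO stock) was added to a final 5 µg/mL and kept at 37 °C, sampled at 0, 0.25, 1, 2 and 6 h. Controls were prodrug in RIPA buffer for 120 min at 37 °C. Supernatants were analyzed by LC/MS/MS for prodrug and released parent phenol.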

IC50 [1]: 1.8 nM
Structure (SMILES): Cc1cc(-c2cc(O)ccc2Cl)cc2nnc(Nc3ccc(C(=O)N4CCNCC4)cc3)nc12

Cmax at 0.137 µM [3]: 23.4 µM | IC50 [5]: 0.3 nM | Tmax at 0.137 µM [6]: 360 min | Cmax at 0.137 µM [7]: 0.002 µM | IC50 [1]: 2.2 nM | AUC(0-t) at 24 h, 0.137 µM [9]: 560 µg·h/mL | Tmax at 0.137 µM [11]: 30 min | Tmax at 0.137 µM [12]: 30 min | Stability ([2]; 1 h): Stable | Cmax at 0.137 µM [13]: 64 µM | AUC(0-t) at 24 h, 0.137 µM [14]: 240 µg·h/mL | half-life [15]: 30 min | Cmax at 0.137 µM [16]: 3.6 µM | AUC(0-t) at 24 h, 0.137 µM [17]: 3.2 µg·h/mL | IC50 [18]: 1.8 nM | Tmax at 0.137 µM [20]: 30 min
Structure (SMILES): Cc1cc(-c2cc(O)ccc2Cl)cc2nnc(Nc3ccc(OCCN4CCCC4)cc3)nc12
IC50 [4]: 610 nM | Activity [8]: 85% | Activity [10]: 60% | inhibition in vivo at 5 mg/kg [19]: > 90%

IC50 [1]: 2.7 nM | IC50 [18]: 1.5 nM
Structure (SMILES): Cc1cc(-c2cc(O)ccc2Cl)cc2nnc(Nc3ccc(CCCN4CCCC4)cc3)nc12

IC50 [1]: 4.7 nM
Structure (SMILES): Cc1cc(-c2cc(O)ccc2Cl)cc2nnc(Nc3ccc(S(=O)(=O)NCCN4CCCC4)cc3)nc12

The remaining lines, values behind:

Structure (SMILES): Cc1cc(-c2cc(OP(=O)(O)O)ccc2Cl)cc2nnc(Nc3ccc(OCCN4CCCC4)cc3)nc12
remaining at 1 h [2]: < 20%

Structure (SMILES): Cc1ccc(C(=O)Oc2ccc(Cl)c(-c3cc(C)c4nc(Nc5ccc(OCCN6CCCC6)cc5)nnc4c3)c2)cc1
remaining at 1 h [2]: > 90%

Structure (SMILES): CC(=O)Oc1ccc(Cl)c(-c2cc(C)c3nc(Nc4ccc(OCCN5CCCC5)cc4)nnc3c2)c1
remaining at 1 h [2]: < 20%

Structure (SMILES): Cc1cccc(C)c1C(=O)Oc1ccc(Cl)c(-c2cc(C)c3nc(Nc4ccc(OCCN5CCCC5)cc4)nnc3c2)c1
remaining at 1 h [2]: > 90% | Stability [21]: 1.1 ng/mL/h

Structure (SMILES): Cc1cc(-c2ccccc2)cc2nnc(Nc3ccc(OCCN4CCCC4)cc3)nc12
IC50 [1]: 530 nM
